# Screens (PubChem BioAssay)
# Compounds with a hit are over-represented: about 2.7% of the library has one in this group of screens.
# CFTR F508del cor: F508del CFTR correction, initial screen, CFBE line, single point | CFBE cells, YFP halide quenching; stimulated with forskolin plus potentiator P3; % fluorescence drop versus neutral controls | activity (quench increase), % at 7.58 µM | 0.36% of 350,000 active | AID 720511, 2013;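 active = mean added fluorescence quench of at least 8% versus neutral control, with both replicates also reaching 8%; inconclusive = only one of the mean or replicate conditions met; inactive = mean below 8% and not both replicates reaching 8%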;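 note: cells transiently co-express mutant CFTR-F508del with the halide-sensitive YFP; corrector assay measuring rescue of mutant channel to the surface after 24 h compound exposure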
# E-sel inducer: E-selectin induction in HUVECs, primary screen, imaging, HUVEC, immunofluorescence imaging, single point; P16581; normalized: neutral wells 0, TNF-alpha wells 100; activation, % at 7.58 µM; 0.37% of 260,000 active;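 active = mean E-selectin-positive cell signal at least 10% of the positive control, reached in at least 60% of replicates, without over 20% cell loss; inconclusive = no rule given, readout overlaps actives, possibly toxicity-flagged; inactive = the rest, including those meeting only one limit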
# Target sequence (P16581 whole entry, looked up): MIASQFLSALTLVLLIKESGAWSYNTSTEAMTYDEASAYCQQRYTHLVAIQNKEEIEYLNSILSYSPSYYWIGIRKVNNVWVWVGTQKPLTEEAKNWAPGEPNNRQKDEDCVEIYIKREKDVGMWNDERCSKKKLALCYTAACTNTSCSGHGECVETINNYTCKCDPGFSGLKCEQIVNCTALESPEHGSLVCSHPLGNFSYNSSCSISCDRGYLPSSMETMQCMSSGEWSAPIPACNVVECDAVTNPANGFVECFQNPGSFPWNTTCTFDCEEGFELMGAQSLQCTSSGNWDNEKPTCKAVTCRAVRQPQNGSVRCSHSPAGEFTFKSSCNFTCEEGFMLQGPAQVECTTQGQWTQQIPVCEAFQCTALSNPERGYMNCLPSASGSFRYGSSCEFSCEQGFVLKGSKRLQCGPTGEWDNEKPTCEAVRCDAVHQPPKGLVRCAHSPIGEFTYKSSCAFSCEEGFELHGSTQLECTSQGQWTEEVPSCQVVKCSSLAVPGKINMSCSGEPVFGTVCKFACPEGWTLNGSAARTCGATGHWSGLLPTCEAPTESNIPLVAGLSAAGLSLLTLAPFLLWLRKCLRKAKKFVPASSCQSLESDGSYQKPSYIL
#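 Material: HUVEC primary endothelial cells; Amount: 3,000 cells per well; Dosing: single concentration; Medium: EGM-2 growth medium on 0.1% gelatin-coated wells; Read-out basis: percent E-selectin-positive cells; Signal: immunofluorescence imaging; Control set: TNF-alpha, DMSO.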
# S100A4 inh HTS: inhibitors of S100A4-myosin IIA peptide binding, primary screen, biochemical, fluorescence polarization, TAMRA-MyoIIA peptide | 0.14% of 360,000 active | Protein S100-A4 (Homo sapiens), P26447 | inhibition, % at 10.7 µM;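 active = mean inhibition of at least 70% across replicates, with every replicate also reaching that level; inconclusive = mean inhibition reaches 70% but some replicates fall short; inactive = mean inhibition below 70%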
# Target sequence (P26447 whole entry, looked up): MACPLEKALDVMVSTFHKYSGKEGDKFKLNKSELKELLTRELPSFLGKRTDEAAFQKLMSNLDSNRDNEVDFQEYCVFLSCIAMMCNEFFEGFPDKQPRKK
#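 Test system: S100A4 monomer protein; Medium: HEPES pH 7.2 with CaCl2, KCl, NaCl, DTT, Triton; Probe or stimulus: TAMRA-labelled myosin IIA heavy-chain peptide probe, 5 nM; Doses: one dose per compound; Times: polarization read 5 min after assay mix addition, stable 5–60 min; Benchmarks: neutral control DMSO, positive control TFP.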
# HIV Env fusion: inhibitors of HIV-1 Env-driven cell-cell fusion, primary screen, HeLa-JRFL effector, CEM21 target cells, luciferase. inhibition, % at 12.3 µM. 1.1% of 360,000 active;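 active = mean replicate inhibition score of at least 50 and every replicate individually at or above 50; inconclusive = only one of the two criteria met; inactive = mean below 50 and not all replicates reaching 50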;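 note: 0% = plate neutral controls and 100% = maraviroc near 300 nM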
# FGF22 binding: binders of human FGF22 protein, primary screen, FGF22 synaptogenesis inhibitor project, biophysical, thermal shift, single point; AID 651658, 2012; recombinant FGF22 thermal shift, SYPRO orange fluorescence; percent of sucrose octasulfate shift, DMSO zero; activity (Tm shift, normalised), % at 9.99 µM; 1.5% of 340,000 active; Fibroblast growth factor 22 (Homo sapiens), Q9HCT0;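 active = mean Tm shift, scaled 0 neutral to 100 positive control, at about 1.3% or above, every replicate too, limit read from the data; inconclusive = no clear call, values can overlap the other calls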
# The depositor's hits bear a star; ? = inconclusive; . = not tested or not shown; [ ] = remark or other dose.
SMILES,CFTR F508del cor,E-sel inducer,S100A4 inh HTS,HIV Env fusion,FGF22 binding
Cc1ccc(OCCN2CCN(c3ncnc4sc(C)c(C)c34)CC2)cc1,.,.,.,85.3*,.
COCC(=O)N(C)C[C@H]1Oc2cc(C#CC(C)(C)O)ccc2S(=O)(=O)N([C@H](C)CO)C[C@H]1C,4.3,-0.1,-3.2,3.5[16.7 µM],-0.1
Cc1ccc(NC(=O)COC(=O)CCC2CCCC2)c(Br)c1,9.4*,0.5,4.0,.,-0.1
COc1ccc(C=C2CS(=O)(=O)CC(=Cc3ccc(OC)cc3)C2=O)cc1,-0.1,0.0,3.9,-48.6,44.4*
CCn1nc2cc(C(=O)NCc3cc(C(F)(F)F)cc(C(F)(F)F)c3)ccc2c1OC,-1.5,-0.1,-29.9,-15.3,0.0
Nc1nc2c(s1)COc1ccccc1-2,-1.7,.,1.7,-8.3,42.9*
CC(=O)N1[C@@H]2c3ccc(-c4ccncc4)c(=O)n3C[C@H]1[C@H](CO)[C@H]2C(=O)NC1Cc2ccccc2C1,-1.8,-1.3,-1.7,.,-0.1
COc1cccc(S(=O)(=O)N(C)C[C@@H]2Oc3cc(C#CCC(C)C)ccc3S(=O)(=O)N([C@@H](C)CO)C[C@@H]2C)c1,-0.7,-0.2,6.2,85.2*[16.7 µM],0.3
COc1cccc(S(=O)(=O)Nc2ccc3c(c2)OC[C@H](C)N(Cc2ccccc2F)C[C@H](C)[C@H](OC)CN(C)C3=O)c1,3.3,0.0,-3.3,30.5[16.7 µM],-0.3
COc1ccc(N2CCN(C(c3cccs3)C(C)NC(=O)c3ccc4c(c3)OCO4)CC2)cc1 (configuration not stated),-1.6,.,-3.4,8.5,43.3*
O=C(C[C@H]1CC[C@H]2[C@@H](COC[C@@H](O)CN2C(=O)Nc2ccc(F)cc2)O1)NCCc1ccccc1,1.6,-0.1,7.4,-5.3[16.7 µM],0.0
O=C(Nc1cc(Cl)cc(Cl)c1)N[C@H]1CC[C@H](CCNS(=O)(=O)c2cccc(F)c2)O[C@H]1CO,3.1,-0.2,1.3,11.6[16.7 µM],-0.4
Cc1noc(C)c1S(=O)(=O)N(C)C[C@@H]1Oc2ccc(NC(=O)Nc3ccccc3)cc2CC(=O)N([C@@H](C)CO)C[C@H]1C,1.5,-0.3,.,-8.3[16.7 µM],.
CCCNC(=O)N(C)C[C@H]1Oc2cc(C#CCC(C)C)ccc2S(=O)(=O)N([C@H](C)CO)C[C@H]1C,0.1,0.1,9.3,-4.4[16.7 µM],-0.1
C[C@H]1CN([C@@H](C)CO)C(=O)c2cc(C#CC3(O)CCCC3)cnc2O[C@@H]1CN(C)C(=O)Cc1ccncc1,-1.7,-0.1,2.7,2.4[16.7 µM],0.0
Nc1ccn(C2OC(COP(=O)(O)O)C(O)C2O)c(=O)n1 (configuration not stated),5.9,0.6,-19.4,82.2*,0.1
COc1ccc(Cl)cc1C(=O)NNC(=O)CCNC(=O)c1ccccc1,2.1,0.1,-0.8,-21.8,44.1*
O=C(c1cccnc1)N1CC2(C1)[C@@H](c1ccccc1)[C@@H](CO)N2C(=O)C1CCC1,-0.7,-0.1,4.4,.,-0.3
CO[C@@H](CN(C)S(=O)(=O)c1ccc(Cl)cc1)[C@H](C)CN([C@@H](C)CO)S(=O)(=O)c1cccc(Cl)c1,2.8,0.2,0.2,74.3*[16.7 µM],-0.2
O=C(c1ccc(-n2nc(C(F)(F)F)c3c2CCCC3)cc1)N1CCOCC1,-0.7,.,-1.6,2.9,43.3*
COc1ccc(CN(C)C[C@H]2Oc3ccc(NC(=O)Nc4ccc(F)cc4)cc3CC(=O)N([C@H](C)CO)C[C@@H]2C)cc1,0.0,11.7,11.2,.,-1.0
C[C@@H]1CN([C@@H](C)CO)C(=O)Cc2cc(NS(=O)(=O)c3cccs3)ccc2O[C@H]1CN(C)C(=O)Nc1ccc2c(c1)OCO2,-1.3,-9.2,1.5,-9.2[16.7 µM],0.0
O=C(O)c1ccc(C=NNC(=O)c2ccccc2NS(=O)(=O)c2cccs2)cc1,0.9,.,1.3,.,.
O=C(C1CCC1)N1CC(=O)N2[C@H](CO)[C@H](c3ccc(-c4ccccc4F)cc3)[C@@H]2C1,-2.1,0.2,2.1,.,.
O=C(O)CCN(Cc1ccccc1)S(=O)(=O)c1ccc(Cl)cc1F,-2.1,0.1,-3.0,-3.3,43.7*
SMILES,CFTR F508del cor,E-sel inducer,S100A4 inh HTS,HIV Env fusion,FGF22 binding
Cc1cc2c(cc1C)C(c1ccccc1OC(C)C)CC(=O)N2 (configuration not stated),12.3*,1.0,-13.8,-12.0,0.0
CCC(=O)N(C)C[C@H]1Oc2cc(C#CC(C)C)ccc2S(=O)(=O)N([C@H](C)CO)C[C@@H]1C,-3.2,-0.1,2.1,-3.8[16.7 µM],0.1
CC(C)NC(=O)N[C@@H]1C=C[C@H](CC(=O)NC2Cc3ccccc3C2)O[C@H]1CO,0.1,-0.3,3.9,.,-0.2
O=C(C[C@@H]1C[C@H]2c3cc(NC(=O)NC4CCCC4)ccc3O[C@H]2[C@@H](CO)O1)NCCc1ccccc1,-1.9,0.0,8.0,-4.0[16.7 µM],-0.1
COC(=O)C1(C(=O)OC)C[C@H](c2cccs2)N(Cc2ccccc2OC)[C@@H]1c1ccc(F)cc1,-0.7,0.1,-3.5,43.8,-0.3
O=c1cc(-c2ccc(O)c(O)c2)oc2cc(O)cc(O)c12,8.0*,0.0,4.4,-52.7,0.7
CCOC(=O)c1cnc(-n2nc(C)cc2C)nc1NC1CCCCC1,.,.,.,105.2*,.
CCOC(=O)CSc1ccc(C(=O)Nc2ccc(Cl)cc2)cn1,4.7,.,-4.8,17.0,0.2
CCNC(=O)OC[C@H]1O[C@H](C#Cc2ccc(C(C)(C)C)cc2)C=C[C@H]1O,-3.4,-0.2,-2.8,-2.4,40.9
CCN1[C@@H]2Cn3c(ccc(-c4ccc(OC)cc4)c3=O)[C@H]1[C@@H](C(=O)NCC1CC1)[C@@H]2CO,3.4,-0.4,4.3,.,0.0
CCN(C[C@H]1N[C@@](C)(C(=O)OC)[C@H]2C(=O)N(Cc3ccccc3)C(=O)[C@@H]12)S(=O)(=O)c1ccc(C)cc1,-1.5,.,15.2,69.2*,-0.4
CCCOc1cccc(C(=O)NC(=S)Nc2ccccc2)c1,.,0.2,-0.7,-25.2,0.1
CCC(=O)N[C@@H]1C=C[C@H](CC(=O)OC)O[C@@H]1CO,0.0,-0.2,0.5,-24.5[16.7 µM],0.2
C/C(=N\NC(=O)c1cccc(S(=O)(=O)N2CCOCC2)c1)c1ccc(O)cc1,-6.1,-0.5,-4.2,.,0.0
CCc1c(C)[nH]c(C(=O)OCc2ccccc2)c1C,3.0,.,6.1,-21.1,42.9*
CCCNC(=O)N1CC2(C1)CN(C(=O)COC)[C@H](CO)c1[nH]c3cc(OC)ccc3c12,-1.7,-0.2,-9.2,.,0.1
